{"source": "paper PMC4040677", "about": "(Cell Death & Disease, 2014)", "key": {"Histopathology": {"assay": "Histopathology", "format": "in vivo, female Balb/c mice", "conditions": "H&E, day 28 after intravenous administration, mice", "in_short": "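Liver and kidney were fixed in 4% paraformaldehyde, moved to 70% ethanol after 20 h, and paraffin-embedded. Serial 8 μm medio-lateral sections were H&E-stained and examined by light microscopy at x20.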"}, "[1]": {"assay": "Pt excretion in urine and feces by atomic absorption spectroscopy", "format": "in vivo, rat", "conditions": "24 h after intravenous administration"}, "[2]": {"format": "in vivo", "conditions": "Pt in plasma, rat, intravenous"}, "[3]": {"assay": "Sensitivity to noxious heat", "format": "in vivo, rats", "conditions": "hind paws", "in_short": "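After 15 min acclimation, radiant heat was applied to the rat hindpaw with a thermal paw stimulator. Intensity was set so vehicle-treated rats lifted or licked the paw at about 10 s. Withdrawal latency was recorded with a 20 s cutoff.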"}, "[4]": {"assay": "Cold sensitivity/hyperalgesia", "format": "in vivo, rats", "conditions": "hindpaw withdrawal latency, 4.5 °C water", "in_short": "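One rat hindpaw per immersion was placed in cold (4.5 °C) water. Paw-withdrawal latency was timed with a 1/100 s digital timer, with a 20 s maximum cutoff.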"}, "MCF-7 cells": {"system": "MCF-7 cells", "assay": "Xenograft model of breast cancer", "format": "in vivo, BALB/c nude mice", "in_short": "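Female nude BALB/c mice (6 wk, 20–30 g, pathogen-free) received 7.5 × 10^6 MCF-7 cells in the right flank. Cells were cultured in DMEM with 10% FBS and penicillin/streptomycin. Tumors grew 4 weeks without hormone, then weekly s.c. 17β-oestradiol valerate (0.1 mg/kg, sesame oil). At ~100 mm3, mice were randomized and given a single i.v. dose (5 or 10 mg/kg) or saline. Calliper volumes, (L×W²)/2, were taken every 3 days for 30 days; ANOVA/t-test, P<0.05.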"}}}
{"smiles": "N.N.[Cl][Pt][Cl]", "note": "[cisplatin]", "values": [{"measurement": "histopathological changes in kidneys", "setting": "Histopathology", "value": "focal subcapsular tubular vacuolization, dilated subcapsular space and consistent basophilia"}, {"measurement": "histopathological changes in liver", "setting": "Histopathology", "value": "dilated intra-lobular spaces and evident edema"}, {"measurement": "24-h cumulative Pt excretion", "setting": "[1]", "value": "31.6±3.4", "unit": "%"}, {"measurement": "AUC0–24", "setting": "[2]", "value": "40.38±6.2", "unit": "h-μg/ml"}, {"measurement": "CL", "setting": "[2]", "value": "7.98 ± 1.2", "unit": "mL/h"}, {"measurement": "Cmax", "setting": "[2]", "value": "22620 ± 1800", "unit": "ng/mL"}, {"measurement": "thermal response / hindpaw sensitivity to noxious heat", "setting": "[3]", "value": "significantly increased"}, {"measurement": "cold hyperalgesia / hindpaw sensitivity to cold", "setting": "[4]", "value": "significantly increased"}, {"measurement": "average tumor volume", "setting": "MCF-7 cells; 10 mg/kg single intravenous, after 30 days, saline 249.32±43.97", "value": "233.67±50.71", "unit": "mm^3"}, {"measurement": "reduction of tumor mass", "setting": "MCF-7 cells; solid tumor-bearing mice", "value": "~10", "unit": "%"}]}
